Assay outcomes as filed in PubChem BioAssay.
Hits are enriched below; roughly 4% of the tested compounds scored in any of these assays.
Granule exo inh: lytic granule exocytosis inhibition; TALL-104 LAMP-1 surface exposure, flow cytometry; cells stimulated with thapsigargin and PMA; 360,000 tested, 0.66% active; AID 651702; inhibition, % at 10 µM;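 active = inhibition above about 55%, limit read from the data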
ABHD5 PLIN5 PPI: blocks binding of human ABHD5 to perilipin-5; 360,000 tested, 0.78% active; Q00G26+Q8WTS1; Split G. princeps luciferase complementation, luminescence, 4 h; inhibition, % at 4 µM;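 active = inhibition above the mean inhibition across every tested compound plus 3 SD, cut at about 22% in these data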
Target sequence (Q00G26 whole entry, looked up): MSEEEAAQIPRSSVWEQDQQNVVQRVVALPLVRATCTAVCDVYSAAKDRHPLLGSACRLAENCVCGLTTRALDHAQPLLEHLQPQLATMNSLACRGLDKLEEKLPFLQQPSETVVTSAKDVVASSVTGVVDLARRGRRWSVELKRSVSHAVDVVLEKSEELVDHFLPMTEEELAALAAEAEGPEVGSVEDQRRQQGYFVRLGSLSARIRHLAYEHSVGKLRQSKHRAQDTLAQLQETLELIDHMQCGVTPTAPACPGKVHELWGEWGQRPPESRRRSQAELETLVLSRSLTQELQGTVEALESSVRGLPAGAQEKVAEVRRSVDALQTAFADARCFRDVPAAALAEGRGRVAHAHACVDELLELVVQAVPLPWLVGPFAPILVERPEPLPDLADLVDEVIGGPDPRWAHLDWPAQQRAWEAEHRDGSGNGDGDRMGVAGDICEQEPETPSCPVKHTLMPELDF
Target sequence (Q8WTS1 whole entry, looked up): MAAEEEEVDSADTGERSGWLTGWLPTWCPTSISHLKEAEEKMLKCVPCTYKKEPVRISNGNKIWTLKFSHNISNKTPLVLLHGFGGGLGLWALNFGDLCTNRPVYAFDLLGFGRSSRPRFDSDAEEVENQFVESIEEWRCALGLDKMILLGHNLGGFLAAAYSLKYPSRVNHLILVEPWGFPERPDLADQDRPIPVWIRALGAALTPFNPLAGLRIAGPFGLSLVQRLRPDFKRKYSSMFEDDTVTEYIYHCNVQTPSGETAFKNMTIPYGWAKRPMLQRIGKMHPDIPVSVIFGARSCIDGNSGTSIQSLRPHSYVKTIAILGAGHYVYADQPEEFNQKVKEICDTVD
UPR CHOP act: activators of apoptotic arm of unfolded protein response (CHOP). CHO-CHOP luciferase reporter, UPR activation, luminescence; percent of tunicamycin response over DMSO baseline. activation, % at 10 µM. 330,000 tested, 0.34% active;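 active = at 10 µM dose, activation of 40% or more, normalized to positive control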
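Evaluation: % reporter activation, DMSO baseline versus tunicamycin full activation; System: CHO-CHOP luciferase reporter cell line; Input: 500 cells/well; Incubation: 6 h compound treatment, 37 °C; Measured by: Steady-Glo luciferase luminescence; Dosing: one dose, 10 µM in 0.5% DMSO; Buffer or medium: F12 medium, 10% FBS; Benchmarks: positive tunicamycin 10 µg/mL, negative DMSO alone.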
Mdm2 MdmX PPI: inhibitors of human Mdm2/MdmX interaction; O15151+Q00987; AID 485346; 330,000 tested, 3% active; SaOS-2 split-luciferase Mdm2/MdmX complementation, luminescence; inhibition, % at 8 µM;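 active = inhibition of at least 50% at 8 µM in the primary screen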
UPR XBP1 act: adaptive UPR (XBP1) activation; CHO-XBP1 luciferase reporter, IRE1-XBP1 UPR activation, luminescence; percent of tunicamycin response, DMSO as zero; activation, % at 20 µM; 330,000 tested, 0.33% active; AID 463104;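 active = versus positive control, 20 µM dose yields 30% or more activation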
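assay system = CHO-XBP1 luciferase reporter cells | amount = 1000 cells/well | buffer or medium = F12 plus 10% FBS | compound dosing = single point, 20 µM final compound, 1% DMSO | incubation = 16-18 h cell attachment at 37 °C, then 6 h compound exposure | detection = Steady-Glo luminescence read | controls = tunicamycin 10 µg/mL and vehicle-only wells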
Mdm2-MdmX conf: confirmation of human Mdm2/MdmX interaction inhibitors. inhibition, % at 8 µM. Mdm2-MdmX binding, luminescent assay. shares compounds with Mdm2 MdmX PPI. AID 489028. 10,000 tested, 55% active; in the data active = inhibition above about 40%
Full FLuc ctr: full-length luciferase inhibition in Mdm2/MdmX counter-screen. shares compounds with Mdm2 MdmX PPI. 6,200 tested, 77% active. inhibition, % at 8 µM. SaOS-2 full-length luciferase counterscreen, luminescence;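 active = mean inhibition at 8 µM reaching about 37%, which flags the compound as non-specific, limit read from the data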;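 note: p53-null SaOS-2 cells with luciferase driven by a doxycycline-inducible promoter; compound on cells about two nights before reading with doxycycline added after day one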
A number is an active result; - = inactive; . = no result shown.

SMILES | Granule exo inh | ABHD5 PLIN5 PPI | UPR CHOP act | Mdm2 MdmX PPI | UPR XBP1 act | Mdm2-MdmX conf | Full FLuc ctr
O=C(O)C1=C(OCc2ccccc2)C(=O)NCC1 | - | - | - | - | - | . | .
C=C1C(=O)O[C@@H]2C[C@@H](C)[C@@H]3C=CC(=O)[C@@]3(C)[C@@H](OC(C)=O)[C@H]12 | . | . | - | 100 | - | 100 | 51
C=CCn1nnnc1-c1cccc(Cl)c1 | - | - | - | - | - | . | .
CC(=O)c1ccc(-c2ccc(C(=O)Nc3nc(-c4ccccn4)cs3)o2)cc1 | - | - | - | 91.4 | - | 86.2 | 40.4
O=C(OC1CCN(c2ncc(C(F)(F)F)cc2Cl)CC1)c1ccc(Cl)cc1 | - | - | - | - | - | . | .
COc1ccc(OC)c(S(=O)(=O)Nc2ccc(-c3ccc4nnc(C)n4n3)cc2)c1 | - | - | - | 51 | - | 61 | 65
CC1CCc2nc(NC(=O)c3ccc(S(=O)(=O)N4CCCc5ccccc54)cc3)sc2C1 (centres undefined) | - | - | - | 58 | - | - | .
Cc1cc(-c2nnc(CSc3nnc(NC(=O)c4ccc(C(C)(C)C)cc4)s3)o2)ccc1[N+](=O)[O-] | - | - | - | 59 | - | - | .
CNCCNC[C@H](Cc1cccc2ccccc12)NCCc1ccccc1 | - | - | - | - | - | . | .
COC(=O)c1ccccc1C(=O)N1CCCC(CNC(=O)c2ccc(F)cc2)C1 (centres undefined) | - | - | - | - | - | . | .
COC(=O)c1ccc(/C=C2/SC(=S)N(CCCC(=O)Nc3ccc(O)cc3)C2=O)cc1 | - | - | - | 100 | - | 55 | -
COc1ccc(-c2ccc3c(c2)S(=O)(=O)c2cccc(C(=O)NCc4cccc(OC(F)(F)F)c4)c2C3=O)cc1OC | - | - | - | 73 | - | - | .
COc1ccc(NC(=O)N(C)C[C@@H]2Oc3cc(Br)ccc3S(=O)(=O)N([C@H](C)CO)C[C@H]2C)cc1 | - | - | . | . | . | . | .
Cc1nn(-c2ccc(F)cc2)c2nc(N)c(C#N)c(-c3ccc(O)c(O)c3)c12 | - | - | - | 61 | - | - | .
COc1cccc(-c2cc(=O)c3cc(NC(=O)c4ccccc4)ccc3[nH]2)c1 | - | - | - | 58.7 | - | 58.1 | 41.6
COc1cccc(CNC(=O)CSCC(=O)Nc2ccc(C)cc2)c1 | - | - | - | - | - | . | .
CCc1ccc(NC(=O)c2ccc(F)c(S(=O)(=O)NCC3COc4ccccc4O3)c2)cc1 (centres undefined) | - | - | - | 56 | - | 40 | 55
COC(=O)[C@]1(Cc2ccccc2)N[C@H](CN(C)C(=O)Nc2ccc(C(F)(F)F)cc2)[C@@H]2C(=O)N(Cc3ccccc3)C(=O)[C@@H]21 | - | - | - | 70.1 | - | 42.5 | 65.2
Cc1cccc(OCC(=O)NCC(=O)N/N=C/c2cc(Br)cc(Br)c2O)c1 | - | - | - | 56 | - | 77 | -
CCCCCCNC(=O)c1cn(CC)c2cc(N3CCN(C)CC3)c(F)cc2c1=O | - | - | - | 51 | - | - | .
Cc1c(C(=O)NCc2ccc3c(c2)OCO3)oc2ccc(Br)cc12 | - | - | - | 73 | - | - | .
c1ccc(Cn2c(NCc3ccccn3)nc3ccccc32)cc1 | - | - | - | - | - | . | .
Cn1nc(CC(=O)Nc2ncc(Br)s2)c2ccccc2c1=O | - | - | - | 59 | - | - | .
CCOc1ccc(S(=O)(=O)NCc2ccncc2)cc1NC(=O)c1ccccc1 | - | - | - | - | - | . | .
Nc1ccc(C(=O)OCc2nc3c(ccc4ccccc43)[nH]2)cc1 | - | - | - | - | - | . | .
SMILES | Granule exo inh | ABHD5 PLIN5 PPI | UPR CHOP act | Mdm2 MdmX PPI | UPR XBP1 act | Mdm2-MdmX conf | Full FLuc ctr
Cc1ccccc1N(CC(=O)NC1CCCC1)C(=O)c1oc(C(C)(C)C)cc1C | - | - | - | - | - | . | .
O=C(Nc1ccc(Nc2ccncc2)cc1)c1ccc([N+](=O)[O-])cc1 | - | - | - | 100 | - | - | -
COc1ccc(NS(=O)(=O)c2cc(NC(=O)c3ccc(=O)[nH]n3)ccc2C)cc1 | - | - | - | 52 | - | 46 | 65
CCc1cc(C(=O)Nc2nc(-c3ccccn3)cs2)sc1C | - | - | - | 51.9 | - | 55.9 | 50.8
O=S(=O)(CCSc1nc2ccccc2o1)c1nc2ccccc2s1 | - | - | - | 83 | - | 72 | -
O=C(NCCCO)c1c(O)c2cccc3c2n(c1=O)CCC3 | - | - | - | 81 | - | 56 | -
Cc1cccc(C)c1NC(=O)CSc1nc(N2CCOCC2)nc(N2CCOCC2)n1 | - | - | - | - | - | . | .
CCN(C[C@H]1N[C@@](Cc2ccccc2)(C(=O)OC)[C@H]2C(=O)N(Cc3ccccc3)C(=O)[C@@H]12)C(=O)Nc1ccc(Cl)cc1 | - | - | - | 66.5 | - | 47.9 | 55.6
COC1=C(Nc2ccc(O)cc2)C(=O)c2ccccc2C1=O | - | - | - | - | - | . | .
Cc1cc(C)c2sc(N(CCCN(C)C)C(=O)c3ccc(S(=O)(=O)N(C)Cc4ccccc4)cc3)nc2c1 | - | - | - | 92.9 | - | 48.5 | 69.3
CC(=O)n1c2c(c3ccccc31)OC(N)=C(C#N)C2c1ccc(C(C)C)cc1 (centres undefined) | - | - | - | 59.0 | - | 65.5 | 130.6
O=C(CCl)N(Cc1ccccc1)c1ccccc1 | - | - | - | 96 | - | 96 | 55
CC(C)(C)OC(=O)[C@H](Cc1ccccc1)NC(=O)c1nc[nH]c1C(=O)N1CCN(C(=O)OC(C)(C)C)CC1 | - | - | - | 74.0 | - | - | .
CCOc1ccc(OCC(O)CN2CCc3ccccc3C2)cc1 (centres undefined) | - | - | - | - | - | . | .
COc1ccc(S(=O)(=O)N=C2C=C(C)C(=O)C(C)=C2)cc1 | - | - | - | - | - | . | .
Oc1ccc(N=Nc2ccc3c(c2)OCCO3)c2cccnc12 | - | - | - | 77 | - | 89 | 53
FC(F)(F)c1cc(NCc2cccs2)n2ncnc2n1 | - | - | - | - | - | . | .
COc1ccccc1NC(=O)N(Cc1ccco1)Cc1cc2cc(C)cc(C)c2[nH]c1=O | - | - | - | 53 | - | - | .
Cc1ccc(C#CC[N+]2(CC#Cc3ccc(C)cc3)CCCCC2)cc1 | - | - | - | 55 | - | 50 | 52
O=C(C1CCC(=O)N(C2CC2)C1)N1CCC(Oc2cccc(C(F)(F)F)c2)CC1 (centres undefined) | - | - | - | - | - | . | .
CCc1ccc(/C=C2\SC(=S)N(CCCC(=O)Nc3ccc(C(=O)O)cc3)C2=O)cc1 | - | - | - | - | - | . | .
O=C1C(Cl)=C(Nc2ccc(O)cc2)C(=O)c2ccccc21 | 69.8 | - | - | 100.4 | - | 100.2 | 51.1
CCN(CC)C(=O)c1[nH]cnc1C(=O)Nc1ccccc1 | - | - | - | - | - | . | .
CCOC(=O)C1CCN(C(=O)C(C)Oc2ccc(Br)cc2)CC1 (centres undefined) | - | - | - | - | - | . | .
CCN(CC)C(=O)[C@H]1CC(CC(=O)NCC23CC4CC(CC(C4)C2)C3)C(=O)N2CCc3c([nH]c4ccccc34)[C@]12C (some centres undefined) | - | - | - | 69 | - | - | .
CC(C)(C)NC(=O)C(c1ccncc1)N(CC1CCCO1)C(=O)Cn1nnc(-c2ccc(F)cc2)n1 (centres undefined) | - | - | - | - | - | . | .
C=CCC[C@H](Cc1ccc(F)cc1)C(=O)OC[C@@H](Cc1c[nH]c2ccccc12)NC(=O)[C@H](CC=C)CC(=O)NCCO | - | - | - | - | - | . | .
N#CC(C#N)=C(Nc1ccc(F)cc1)SCc1cccc(F)c1 | - | - | - | 89.8 | - | 91.6 | -
CCN1C(=O)c2cccc3c(S(=O)(=O)Nc4ccccc4)ccc1c23 | - | - | - | 81 | - | 73 | 70
